Data on three molecules can be found in ChEMBL document CHEMBL1157825, “1-(2-Ethoxyethyl)-1H-pyrazolo[4,3-d]pyrimidines as potent phosphodiesterase 5 (PDE5) inhibitors” (Bioorg Med Chem Lett, 2010).

A short description of the data set: Volume of distribution at steady state in Beagle dog at 0.2 to 0.5 mg/kg, iv. Conditions: in vivo, read-out: Vdss. Further details: dose 0.2-0.5 mg/kg, route intravenous. In kind it is ADME, organism-based, Canis lupus familiaris. A digest of the protocol:
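Single IV dose of 0.2–0.5 mpk given to 10 kg beagles. Half-life reported in h, clearance in mL/min/kg and Vdss in L/kg.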

Regarding `CCOCCn1nc(CC)c2nc(N3CCC(C(=O)O)CC3)nc(Nc3cc(C)ccn3)c21`, the Vd is 3.8 L/kg.
The same measure for `CCOCCn1nc(CC)c2nc(N3CCC(N)CC3)nc(Nc3cc(C)ccn3)c21`: 50.4 L/kg.
The result for `CCOCCn1nc(CC)c2nc(N3CCN(C)CC3)nc(Nc3cc(C)ccn3)c21` reads 11.4 L/kg.
